Results as given in ChEMBL document CHEMBL1151455, “Increased macrolide resistance of Mycoplasma pneumoniae in pediatric patients with community-acquired pneumonia” (2008).
Converted amounts (≈) assume the structure as drawn.

Assays:
Format in all cases: functional
[1] = tested on: Mycoplasmoides pneumoniae; experiment: Antimicrobial activity against macrolide-susceptible Mycoplasma pneumoniae isolated from pediatric patients with community-acquired pneumonia after 10 to 14 days by microdilution method
Summary of the method: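 Pediatric CAP nasopharyngeal isolates, cultured in PPLO broth from real-time PCR-positive samples; strain M129 as control. Broth microdilution in PPLO broth: inoculum estimated at 10^5 CFU/ml added 1:10 to serially diluted antibiotic. Incubated aerobically at 37°C for 10–14 days, until the antibiotic-free growth control changed colour. MIC taken as lowest concentration preventing colour change; MIC50/MIC90 and range reported.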

[2] = tested on: Mycoplasmoides pneumoniae; experiment: Antimicrobial activity against macrolide-resistant Mycoplasma pneumoniae harboring A2063G transition in domain V of 23S rRNA isolated from pediatric patients with community-acquired pneumonia after 10 to 14 days by microdilution method
Summary of the method: (§1)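 Clinical isolates cultured from PCR-positive pediatric nasopharyngeal samples in PPLO broth; resistance mutation identified by full-length 23S rRNA gene sequencing. Broth microdilution in PPLO broth containing serially diluted antibiotics, inoculum estimated at 10^5 CFU/ml in culture. Incubated aerobically at 37°C for 10 to 14 days until the antibiotic-free control changed colour. MIC was the lowest concentration preventing the colour change. Strain M129 served as control.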

[3] = tested on: Mycoplasmoides pneumoniae; experiment: Antimicrobial activity against macrolide-resistant Mycoplasma pneumoniae harboring A2064G transition in domain V of 23S rRNA isolated from pediatric patients with community-acquired pneumonia after 10 to 14 days by microdilution method; summary of the method: as §1

CCCC(=O)O[C@H]1[C@H](C)O[C@@H](O[C@H]2[C@H](N(C)C)[C@@H](O)[C@H](O[C@H]3[C@@H](CC=O)C[C@@H](C)[C@@H](O)/C=C/C=C/C[C@@H](C)OC(=O)C[C@@H](O)[C@@H]3OC)O[C@@H]2C)C[C@@]1(C)OC(=O)CC [ROKITAMYCIN]
MIC50 [1]: 0.0156 µg/mL (≈ 0.0188 µM) | MIC90 [1]: 0.0156 µg/mL (≈ 0.0188 µM) | MIC50 [2]: 0.125 µg/mL (≈ 0.151 µM) | MIC90 [2]: 0.25 µg/mL (≈ 0.302 µM) | MIC50 [3]: 16 µg/mL (≈ 19.3 µM) | MIC90 [3]: 16 µg/mL (≈ 19.3 µM)

CC[C@H]1OC(=O)[C@H](C)[C@@H](O[C@H]2C[C@@](C)(OC)[C@@H](O)[C@H](C)O2)[C@H](C)[C@@H](O[C@@H]2O[C@H](C)C[C@H](N(C)C)[C@H]2O)[C@](C)(O)C[C@@H](C)C(=O)[C@H](C)[C@@H](O)[C@]1(C)O [ERYTHROMYCIN]
MIC50 [1]: 0.0078 µg/mL (≈ 0.0106 µM) | MIC90 [1]: 0.0156 µg/mL (≈ 0.0213 µM) | MIC50 [2]: 64 µg/mL (≈ 87.2 µM) | MIC90 [2]: > 64 µg/mL | MIC [3]: ≥ 64 µg/mL | MIC50 [3]: > 64 µg/mL | MIC90 [3]: > 64 µg/mL

CC[C@H]1OC(=O)[C@H](C)[C@@H](O[C@H]2C[C@@](C)(OC)[C@@H](O)[C@H](C)O2)[C@H](C)[C@@H](O[C@@H]2O[C@H](C)C[C@H](N(C)C)[C@H]2O)[C@](C)(OC)C[C@@H](C)C(=O)[C@H](C)[C@@H](O)[C@]1(C)O [CLARITHROMYCIN]
MIC50 [1]: 0.0039 µg/mL (≈ 0.00521 µM) | MIC90 [1]: 0.0078 µg/mL (≈ 0.0104 µM) | MIC50 [2]: 64 µg/mL (≈ 85.6 µM) | MIC90 [2]: > 64 µg/mL | MIC50 [3]: 64 µg/mL (≈ 85.6 µM) | MIC90 [3]: 64 µg/mL (≈ 85.6 µM)

CN(C)c1ccc(O)c2c1C[C@H]1C[C@H]3[C@H](N(C)C)C(O)=C(C(N)=O)C(=O)[C@@]3(O)C(O)=C1C2=O [MINOCYCLINE]
MIC50 [1]: 0.5 µg/mL (≈ 1.09 µM) | MIC90 [1]: 1 µg/mL (≈ 2.19 µM) | MIC50 [2]: 0.5 µg/mL (≈ 1.09 µM) | MIC90 [2]: 1 µg/mL (≈ 2.19 µM) | MIC50 [3]: 0.5 µg/mL (≈ 1.09 µM) | MIC90 [3]: 1 µg/mL (≈ 2.19 µM)

CO[C@@H]1[C@@H](O[C@@H]2O[C@H](C)[C@@H](O[C@H]3C[C@@](C)(O)[C@@H](OC(=O)CC(C)C)[C@H](C)O3)[C@H](N(C)C)[C@H]2O)[C@@H](CC=O)C[C@@H](C)[C@@H](O)/C=C/C=C/C[C@@H](C)OC(=O)C[C@H]1OC(C)=O [JOSAMYCIN]
MIC50 [1]: 0.0313 µg/mL (≈ 0.0378 µM) | MIC90 [1]: 0.0625 µg/mL (≈ 0.0755 µM) | MIC50 [2]: 8 µg/mL (≈ 9.66 µM) | MIC90 [2]: 16 µg/mL (≈ 19.3 µM) | MIC50 [3]: 64 µg/mL (≈ 77.3 µM) | MIC90 [3]: > 64 µg/mL

CC[C@H]1OC(=O)[C@H](C)C(=O)[C@H](C)[C@@H](O[C@@H]2O[C@H](C)C[C@H](N(C)C)[C@H]2O)[C@](C)(OC)C[C@@H](C)C(=O)[C@H](C)[C@H]2N(CCCCn3cnc(-c4cccnc4)c3)C(=O)O[C@]12C [TELITHROMYCIN]
MIC50 [1]: 0.00098 µg/mL (≈ 0.00121 µM) | MIC90 [1]: 0.00195 µg/mL (≈ 0.0024 µM) | MIC50 [2]: 32 µg/mL (≈ 39.4 µM) | MIC90 [2]: 64 µg/mL (≈ 78.8 µM) | MIC50 [3]: 4 µg/mL (≈ 4.93 µM) | MIC90 [3]: 16 µg/mL (≈ 19.7 µM)

CC[C@H]1OC(=O)[C@H](C)[C@@H](O[C@H]2C[C@@](C)(OC)[C@@H](O)[C@H](C)O2)[C@H](C)[C@@H](O[C@@H]2O[C@H](C)C[C@H](N(C)C)[C@H]2O)[C@](C)(O)C[C@@H](C)CN(C)[C@H](C)[C@@H](O)[C@]1(C)O [AZITHROMYCIN]
MIC50 [1]: 0.00049 µg/mL (≈ 0.000654 µM) | MIC90 [1]: 0.00098 µg/mL (≈ 0.00131 µM) | MIC50 [2]: 32 µg/mL (≈ 42.7 µM) | MIC90 [2]: 64 µg/mL (≈ 85.4 µM) | MIC50 [3]: 32 µg/mL (≈ 42.7 µM) | MIC90 [3]: 64 µg/mL (≈ 85.4 µM)

C[C@H]1COc2c(N3CCN(C)CC3)c(F)cc3c(=O)c(C(=O)O)cn1c23.C[C@H]1COc2c(N3CCN(C)CC3)c(F)cc3c(=O)c(C(=O)O)cn1c23.O [LEVOFLOXACIN]
MIC50 [1]: 0.5 µg/mL | MIC90 [1]: 1 µg/mL | MIC50 [2]: 1 µg/mL | MIC90 [2]: 1 µg/mL | MIC50 [3]: 1 µg/mL | MIC90 [3]: 1 µg/mL
